According to ChEMBL document CHEMBL3425482, “Structure-guided design and optimization of dipeptidyl inhibitors of norovirus 3CL protease. Structure-activity relationships and biochemical, X-ray crystallographic, cell-based, and in vivo studies” (J Med Chem, 2015):

Legend:
[1] = Inhibition of Norovirus recombinant 3CL protease using Edans-EPDFHLQGPEDLAK-Dabcyl as substrate for 30 mins by fluorometry
Norovirus = test: Antiviral activity against Norovirus infected in human HG23 cells; type: functional, cell-based
[2] = target: T1, Carboxypeptidase A1 (Homo sapiens) (UniProt P15085); test: Inhibition of carboxypeptidase A (unknown origin); conditions: concentration not given here
T1 sequence (whole entry): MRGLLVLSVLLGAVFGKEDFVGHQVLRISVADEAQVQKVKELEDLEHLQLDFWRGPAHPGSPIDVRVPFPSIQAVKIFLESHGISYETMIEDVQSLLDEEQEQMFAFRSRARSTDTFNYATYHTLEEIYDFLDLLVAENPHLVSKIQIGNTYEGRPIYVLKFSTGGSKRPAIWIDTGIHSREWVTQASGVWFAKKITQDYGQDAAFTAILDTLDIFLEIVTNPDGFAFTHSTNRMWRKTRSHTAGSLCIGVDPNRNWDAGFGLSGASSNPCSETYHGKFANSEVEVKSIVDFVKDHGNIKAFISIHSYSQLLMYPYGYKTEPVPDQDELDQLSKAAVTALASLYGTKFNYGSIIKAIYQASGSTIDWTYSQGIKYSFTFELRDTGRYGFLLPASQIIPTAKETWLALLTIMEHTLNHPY

[3] = target: Coagulation factor X (Homo sapiens) (UniProt P00742); test: Inhibition of human factor 10a using Pefachrome-tPA substrate; conditions: concentration not given here
Homo sapiens = species on record: Homo sapiens; test: Inhibition of chymotrypsin (unknown origin); conditions: concentration not given here
[4] = target: Plasminogen (Homo sapiens) (UniProt P00747); test: Inhibition of plasmin (unknown origin); conditions: concentration not given here
Bos taurus = species on record: Bos taurus; test: Inhibition of bovine trypsin; conditions: concentration not given here
[5] = target: Prothrombin (Homo sapiens) (UniProt P00734); test: Inhibition of human thrombin after 10 mins incubation by chromogenic substrate hydrolysis assay
[6] = target: T2, Neutrophil elastase (Homo sapiens) (UniProt P08246); test: Inhibition of human neutrophil elastase; conditions: concentration not given here
T2 sequence (whole entry): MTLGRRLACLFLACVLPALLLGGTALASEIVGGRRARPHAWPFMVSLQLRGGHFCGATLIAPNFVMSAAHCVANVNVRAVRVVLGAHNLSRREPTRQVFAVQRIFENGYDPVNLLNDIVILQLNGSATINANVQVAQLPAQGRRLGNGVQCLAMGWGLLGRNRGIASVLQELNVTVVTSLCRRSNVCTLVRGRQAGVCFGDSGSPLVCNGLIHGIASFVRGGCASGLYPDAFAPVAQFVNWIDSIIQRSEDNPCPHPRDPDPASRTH

[7] = Antiviral activity against Murine norovirus 1 infected in Balb/c mouse assessed as reduction in viral titers in small intestine at 10 mg/kg, ip twice daily started 4 hrs prior to infection measured after 72 hrs post infection; conditions: route intraperitoneal
[8] = Antiviral activity against Murine norovirus 1 infected in mouse RAW264.7 cells assessed as inhibition of viral replication; type: functional, cell-based
Procedure, shortened: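 RAW264.7 mouse macrophages were kept in DMEM with 2–5% FBS. Serially diluted compound (DMSO ≤0.5%) was added to confluent monolayers. Cells were infected immediately with MNV-1 at MOI 0.05–0.1 and held 48 h at 37 °C. After freeze-thaw, virus titres were read by TCID50. EC50 came from nonlinear variable-slope regression of inhibition versus log concentration.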

[9] = Antiviral activity against Murine norovirus 1 infected in Balb/c mouse assessed as reduction in viral titers in large intestine at 10 mg/kg, ip twice daily started 4 hrs prior to infection measured after 72 hrs post infection; conditions: route intraperitoneal

Chain of Coagulation factor X (Homo sapiens) (P00742 41-179 limits assumed): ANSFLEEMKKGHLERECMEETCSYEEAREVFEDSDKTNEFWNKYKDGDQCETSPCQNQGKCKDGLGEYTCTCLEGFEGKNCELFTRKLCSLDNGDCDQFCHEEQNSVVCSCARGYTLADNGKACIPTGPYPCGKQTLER
Chain of Coagulation factor X (Homo sapiens) (P00742 235-488 limits assumed): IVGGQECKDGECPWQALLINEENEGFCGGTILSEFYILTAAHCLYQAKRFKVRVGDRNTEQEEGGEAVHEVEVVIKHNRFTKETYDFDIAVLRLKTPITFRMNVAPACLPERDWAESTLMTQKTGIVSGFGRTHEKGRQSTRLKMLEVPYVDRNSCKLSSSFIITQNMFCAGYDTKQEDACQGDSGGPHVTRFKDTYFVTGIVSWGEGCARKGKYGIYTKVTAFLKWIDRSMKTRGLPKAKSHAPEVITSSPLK
Chain of Plasminogen (Homo sapiens) (P00747 97-580 limits assumed): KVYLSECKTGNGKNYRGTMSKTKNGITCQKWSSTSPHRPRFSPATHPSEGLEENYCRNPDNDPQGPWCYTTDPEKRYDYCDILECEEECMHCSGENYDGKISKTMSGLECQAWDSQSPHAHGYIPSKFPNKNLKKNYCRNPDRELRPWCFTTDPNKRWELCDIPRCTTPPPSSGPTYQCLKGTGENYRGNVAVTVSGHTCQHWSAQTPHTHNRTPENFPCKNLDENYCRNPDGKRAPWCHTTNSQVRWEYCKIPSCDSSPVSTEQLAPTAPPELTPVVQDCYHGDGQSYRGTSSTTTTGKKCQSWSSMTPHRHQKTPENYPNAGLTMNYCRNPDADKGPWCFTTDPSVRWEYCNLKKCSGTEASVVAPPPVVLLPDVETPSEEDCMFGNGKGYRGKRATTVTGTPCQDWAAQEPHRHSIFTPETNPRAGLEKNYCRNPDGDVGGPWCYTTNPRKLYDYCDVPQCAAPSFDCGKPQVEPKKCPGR
Chain of Plasminogen (Homo sapiens) (P00747 581-810 limits assumed): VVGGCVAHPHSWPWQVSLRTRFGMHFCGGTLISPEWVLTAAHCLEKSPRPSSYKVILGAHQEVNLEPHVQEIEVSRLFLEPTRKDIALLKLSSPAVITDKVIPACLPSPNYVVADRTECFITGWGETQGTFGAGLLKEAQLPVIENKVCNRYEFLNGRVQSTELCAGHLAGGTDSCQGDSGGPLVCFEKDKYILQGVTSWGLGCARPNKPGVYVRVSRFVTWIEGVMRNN

| SMILES | IC50 [1] [nM] | EC50 (Norovirus) [nM] | also measured |
| --- | --- | --- | --- |
| O=C[C@H](C[C@@H]1CCNC1=O)NC(=O)[C@@H](NC(=O)OCc1cccc(Cl)c1)C1CCCCC1 | 5100 | 150 | – |
| CC(C)C[C@H](NC(=O)OCc1cccc(Cl)c1)C(=O)N[C@H](C=O)C[C@@H]1CCNC1=O | 900 | 100 | – |
| CC(C)C[C@H](NC(=O)OCc1ccccc1)C(=O)N[C@H](C=O)C[C@@H]1CCNC1=O | 600 | 200 | – |
| COc1cccc(COC(=O)N[C@@H](CC2CCCCC2)C(=O)N[C@H](C=O)C[C@@H]2CCNC2=O)c1 | 1400 | 150 | – |
| O=C(N[C@@H](CC1CCCCC1)C(=O)N[C@@H](C[C@@H]1CCNC1=O)C(=O)C(=O)NC1CC1)OCc1cccc(Cl)c1 | 250 | 85 | – |
| CC(C)(C)OC(=O)Nc1cccc(COC(=O)N[C@@H](CC2CCCCC2)C(=O)N[C@H](C=O)C[C@@H]2CCNC2=O)c1 | 4500 | 1500 | – |
| CS(=O)(=O)NC(=O)[C@H](C[C@@H]1CCNC1=O)NC(=O)[C@H](CC1CCCCC1)NC(=O)OCc1cccc(Cl)c1 | > 10000 | > 2000 | – |
| O=C(N[C@@H](CC1CCCCC1)C(=O)N[C@@H](C[C@@H]1CCNC1=O)C(=O)C(=O)NC1CC1)OCc1cccc(Br)c1 | 1500 | 200 | – |
| N#Cc1cccc(COC(=O)N[C@@H](CC2CCCCC2)C(=O)N[C@H](C=O)C[C@@H]2CCNC2=O)c1 | > 10000 | 200 | – |
| O=C[C@H](C[C@@H]1CCNC1=O)NC(=O)[C@H](CC1CCCCC1)NC(=O)OCc1cccc(Br)c1 | 300 | 30 | inhibition [2]: 11.6%; inhibition [3]: 0%; inhibition (Homo sapiens): 0%; inhibition [4]: 7%; inhibition (Bos taurus): 0%; inhibition [5]: 0%; inhibition [6]: 26.5% |
| O=C[C@H](C[C@@H]1CCNC1=O)NC(=O)[C@H](CC1CCCCC1)NC(=O)OCc1cccc(Cl)c1 | 100 | 20 | inhibition [2]: 12%; fold change (FC) [7]: 42.12; inhibition [3]: 1%; inhibition (Homo sapiens): 0%; inhibition [4]: 0%; inhibition (Bos taurus): 5%; inhibition [5]: 0%; inhibition [6]: 15%; EC50 [8]: 80 nM; fold change (FC) [9]: 7.98 |
| CCOP(=O)(OCC)C(O)[C@H](C[C@@H]1CCNC1=O)NC(=O)[C@H](CC1CCCCC1)NC(=O)OCc1ccccc1F (stereo not given in full) | > 10000 | > 2000 | – |
| CCOP(=O)(OCC)C(O)[C@H](C[C@@H]1CCNC1=O)NC(=O)[C@H](CC1CCCCC1)NC(=O)OCc1cccc(Cl)c1 (stereo not given in full) | > 10000 | 60 | inhibition [2]: 14.3%; inhibition [3]: 0%; inhibition (Homo sapiens): 2.4%; inhibition [4]: 15%; inhibition (Bos taurus): 8.8%; inhibition [5]: 0%; inhibition [6]: 86.5% |
| O=C[C@H](C[C@@H]1CCNC1=O)NC(=O)[C@H](CC1CCCCC1)NC(=O)OCc1ccccc1Cl | 800 | 80 | – |

Continued, in another order:

| IC50 [1] [nM] | EC50 (Norovirus) [nM] | SMILES | also measured |
| --- | --- | --- | --- |
| 710 | 80 | O=C[C@H](C[C@@H]1CCNC1=O)NC(=O)[C@H](CC1CCCCC1)NC(=O)OCc1ccc(Cl)cc1 | – |
| 400 | 60 | O=C(N[C@@H](CC1CCCCC1)C(=O)N[C@@H](C[C@@H]1CCNC1=O)C(O)S(=O)(=O)O)OCc1ccccc1 (stereo not given in full) | – |
| 6500 | 150 | CCOP(=O)(OCC)C(O)[C@H](C[C@@H]1CCNC1=O)NC(=O)[C@H](CC1CCCCC1)NC(=O)OCc1cccc(Br)c1 (stereo not given in full) | inhibition [2]: 0%; inhibition [3]: 6%; inhibition (Homo sapiens): 0%; inhibition [4]: 13%; inhibition (Bos taurus): 1%; inhibition [5]: 0%; inhibition [6]: 63% |
| 1200 | 90 | O=C[C@H](C[C@@H]1CCNC1=O)NC(=O)[C@H](CC1CCCCC1)NC(=O)OCc1cccc(F)c1 | – |
| 700 | 70 | O=C(N[C@@H](CC1CCCCC1)C(=O)N[C@@H](C[C@@H]1CCNC1=O)C(O)S(=O)(=O)O)OCc1ccccc1Cl (stereo not given in full) | – |
| > 10000 | 200 | CCOP(=O)(OCC)C(O)[C@H](C[C@@H]1CCNC1=O)NC(=O)[C@H](CC1CCCCC1)NC(=O)OCc1ccccc1Cl (stereo not given in full) | – |
| > 10000 | 100 | COc1ccccc1COC(=O)N[C@@H](CC1CCCCC1)C(=O)N[C@H](C=O)C[C@@H]1CCNC1=O | – |
| 3500 | 300 | O=C(N[C@@H](CC1CCCCC1)C(=O)N[C@@H](C[C@@H]1CCNC1=O)C(=O)C(=O)NC1CC1)OCc1cccc(F)c1 | – |
| 900 | 80 | O=C[C@H](C[C@@H]1CCNC1=O)NC(=O)[C@H](CC1CCCCC1)NC(=O)OCc1ccccc1F | – |
| 600 | 150 | O=C[C@H](C[C@@H]1CCNC1=O)NC(=O)[C@H](CC1CCCCC1)NC(=O)OCc1cccc([N+](=O)[O-])c1 | – |
| 150 | 30 | O=C(N[C@@H](CC1CCCCC1)C(=O)N[C@@H](C[C@@H]1CCNC1=O)C(O)S(=O)(=O)O)OCc1cccc(Br)c1 (stereo not given in full) | – |
| 800 | 300 | CC(C)C[C@H](NC(=O)OCc1ccccc1)C(=O)N[C@@H](C[C@@H]1CCNC1=O)C(O)S(=O)(=O)O (stereo not given in full) | – |
| 3400 | 1100 | CC(C)C[C@H](NC(=O)OCc1ccccc1)C(=O)N[C@@H](C[C@@H]1CCNC1=O)C(=O)C(=O)NC1CC1 | – |
| 300 | 60 | O=C[C@H](C[C@@H]1CCNC1=O)NC(=O)[C@H](CC1CCCCC1)NC(=O)OCc1ccccc1 | – |
| 100 | 20 | O=C(N[C@@H](CC1CCCCC1)C(=O)N[C@@H](C[C@@H]1CCNC1=O)C(O)S(=O)(=O)O)OCc1cccc(Cl)c1 (stereo not given in full) | – |
| 150 | 40 | O=C(N[C@@H](CC1CCCCC1)C(=O)N[C@@H](C[C@@H]1CCNC1=O)C(O)S(=O)(=O)O)OCc1cccc(I)c1 (stereo not given in full) | – |
| 350 | 50 | O=C[C@H](C[C@@H]1CCNC1=O)NC(=O)[C@H](CC1CCCCC1)NC(=O)OCc1cccc(I)c1 | – |
| 5500 | 300 | CC(C)C[C@H](NC(=O)OCc1cccc(Cl)c1)C(=O)N[C@@H](C[C@@H]1CCNC1=O)C(=O)C(=O)NC1CC1 | – |
